Laboratory results from PubChem BioAssay AID588687 (Southern Research Specialized Biocontainment Screening …, 2011).
Activity calls are given as the source filed them.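 Rule for the calls: active = inhibition of 30% or more at any tested concentration; inactive = the rest.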

Test system: M18 aspartyl aminopeptidase (Plasmodium falciparum 3D7)
Assay: PfM18AAP inhibitors, dose response, counter-screen for PfM1 aminopeptidase inhibitor project, biochemical, QFRET fluorogenic substrate (AID 588687)
Conditions: recombinant PfM18AAP, H-Glu-NHMec fluorogenic cleavage; series mostly up to 100 µM
Summary of the method: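 material = PFM18AAP, purified recombinant M18 aspartyl aminopeptidase of Plasmodium falciparum | amount = 5 µg/mL enzyme | measure = % inhibition of enzyme activity | also added = H-Glu-NHMec fluorogenic peptide substrate at 0.1 mM final | measured by = fluorescence of released leaving group, excitation 370 nm, emission 460 nm | incubation = enzyme reaction with compounds 90 min at room temperature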

Row | SMILES | outcome
1 | O=C(NCc1ccc2c(c1)OCO2)C1CCN(S(=O)(=O)c2ccc(-c3ccc(F)cc3)s2)CC1 | inactive
2 | CC[C@H](C)[C@H](NC(=O)c1ccc(C(C)(C)C)cc1)C(=O)NCc1ccc(C(F)(F)F)cc1 | inactive
3 | COc1cccc(-c2ccc(S(=O)(=O)N3CCC(C(=O)NCc4ccc5c(c4)OCO5)CC3)s2)c1 | inactive
4 | CC[C@H](C)[C@H](NC(=O)c1ccc([N+](=O)[O-])cc1)C(=O)NCc1ccc(F)cc1 | inactive
5 | CC(=O)Nc1cccc(-c2ccc(S(=O)(=O)N3CCC(C(=O)NCc4ccc5c(c4)OCO5)CC3)s2)c1 | inactive
6 | COc1ccc(-c2ccc(S(=O)(=O)N3CCC(C(=O)NCc4ccc5c(c4)OCO5)CC3)s2)cc1 | inactive
7 | CC(C)(C)c1ccc(-c2ccc(S(=O)(=O)N3CCC(C(=O)NCc4ccc5c(c4)OCO5)CC3)s2)cc1 | inactive
8 | O=C(NCc1ccc2c(c1)OCO2)C1CCN(S(=O)(=O)c2ccc(-c3cncc4ccccc34)s2)CC1 | inactive
9 | CC[C@H](C)[C@H](NC(=O)c1ccc([N+](=O)[O-])cc1)C(=O)NCc1ccccc1 | inactive
10 | CC[C@H](C)[C@H](NS(=O)(=O)c1ccc(Br)s1)C(=O)NCc1ccc(F)cc1 | inactive
11 | O=C(NCc1ccc2c(c1)OCO2)C1CCN(S(=O)(=O)c2ccc(-c3ccccc3)s2)CC1 | inactive
12 | O=C(NCc1ccc2c(c1)OCO2)C1CCN(S(=O)(=O)c2ccc(-c3cccc(F)c3)s2)CC1 | inactive
13 | CC[C@H](C)[C@H](NS(=O)(=O)c1ccc(Br)s1)C(=O)O | inactive
14 | CC[C@H](C)[C@H](NS(=O)(=O)c1cccs1)C(=O)NCc1ccc(F)cc1 | inactive
15 | CC[C@H](C)[C@H](NS(=O)(=O)c1ccc(Br)s1)C(=O)NCc1ccc(C(F)(F)F)cc1 | inactive
16 | CN(C)c1ccc(CNC(=O)C2CCN(S(=O)(=O)c3ccc(Br)s3)CC2)cc1 | inactive
17 | CC[C@H](C)[C@H](NC(=O)c1ccc([N+](=O)[O-])cc1)C(=O)NCc1ccc(C(F)(F)F)cc1 | inactive
